# Experimental data published in article PMC4684772 (ACS chemical biology, 2015).
# “Also recorded” adds a separate entry of the source.
# How the values were obtained:
# [1] = test system: LUSQ cell lines (H157, H2170, H520, H596); test: cell viability; type: cell-based; details: for sensitivity regarding viability: H157 and H520 cells, Fig. S4
# Procedure, shortened: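 Four LUSQ lines (H157, H2170, H520, H596) were exposed to the test compound for 72 hours and cell viability was measured. IC50 values for inhibition of viability were derived per line.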
# H157 cells = test: Rb Ser780 phosphorylation immunoblot; type: cell-based; details: 1 µM and 5 µM, 4 and 24 hours
# CDK9 = test: in vitro kinase assay; type: biochemical; details: in vitro kinase assays
# TNK1 = test: in vitro kinase assay; type: biochemical; details: in vitro kinase assays
# AURKA = test: in vitro kinase assay; type: biochemical; details: in vitro kinase assays
# GAK = test: dose-dependent binding competition with soluble drug; details: Fig. S3C
# CDK4 = details: cited from earlier work; for IC50: read-out: IC50 for CDK4 inhibition
# CDK4/cyclin D1 = test: in vitro kinase assays for CDK4/cyclin D1 activity; type: biochemical; details: in vitro kinase assay CDK4/cyclin D1
# PIK3C3 = PIK3C3 (Homo sapiens, UniProt Q8NEB9); test: in vitro kinase assay; type: biochemical
# Chain of PIK3C3 (Q8NEB9 whole entry): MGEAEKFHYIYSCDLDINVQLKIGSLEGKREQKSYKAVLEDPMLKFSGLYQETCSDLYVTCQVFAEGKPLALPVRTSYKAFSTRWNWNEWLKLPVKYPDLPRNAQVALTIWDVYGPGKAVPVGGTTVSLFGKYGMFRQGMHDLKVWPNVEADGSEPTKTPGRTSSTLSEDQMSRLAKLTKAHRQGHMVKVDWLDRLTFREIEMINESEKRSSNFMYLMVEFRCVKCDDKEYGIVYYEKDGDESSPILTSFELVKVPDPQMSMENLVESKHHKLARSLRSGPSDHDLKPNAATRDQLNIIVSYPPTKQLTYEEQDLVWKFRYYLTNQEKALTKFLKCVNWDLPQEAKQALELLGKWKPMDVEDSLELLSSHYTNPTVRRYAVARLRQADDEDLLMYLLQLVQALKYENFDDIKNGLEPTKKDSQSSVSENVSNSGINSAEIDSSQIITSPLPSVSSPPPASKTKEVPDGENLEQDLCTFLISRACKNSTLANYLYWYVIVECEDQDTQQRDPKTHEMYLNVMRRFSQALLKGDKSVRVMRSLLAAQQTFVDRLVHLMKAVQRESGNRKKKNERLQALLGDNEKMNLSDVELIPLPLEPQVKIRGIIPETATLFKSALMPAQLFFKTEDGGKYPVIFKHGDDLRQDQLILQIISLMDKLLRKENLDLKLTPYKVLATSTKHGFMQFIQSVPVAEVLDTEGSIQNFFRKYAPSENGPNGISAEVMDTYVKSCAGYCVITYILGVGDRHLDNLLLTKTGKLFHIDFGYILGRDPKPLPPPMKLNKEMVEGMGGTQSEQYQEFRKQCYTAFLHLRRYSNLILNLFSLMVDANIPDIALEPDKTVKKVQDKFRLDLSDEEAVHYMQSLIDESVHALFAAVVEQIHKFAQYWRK
# H157 and H520 cells [2] = test: pSer473 AKT and pGSK3 Western blots; type: cell-based; details: 4 hours
# H157 and H520 cells [3] = test: LC3 Western blots; type: cell-based; details: 48 hours
# autophagic vesicles = test: quantitative analysis of autophagic vesicles by Cyto-ID; type: cell-based; details: 3 hour treatment
# PIK3CD = test: in vitro kinase assay; type: biochemical; details: in vitro kinase assays
# CSNK2α2 = test: in vitro kinase assay; type: biochemical; details: in vitro kinase assays
# PIK3R4 = test: dose-dependent binding competition with soluble drug; details: Fig. S3C
smiles,measurement,setting,value
Nc1cc(C(F)(F)F)c(-c2cc(N3CCOCC3)nc(N3CCOCC3)n2)cn1 [BKM120],sensitivity regarding viability,[1],relative insensitivity
CN(C)C(=O)c1cc2cnc(Nc3ccc(N4CCNCC4)cn3)nc2n1C1CCCC1 [ribociclib],inhibition of Rb phosphorylation at S780,H157 cells,effectively inhibited
same,"validation as target, CDK9",CDK9,potent
same,"validation as target, TNK1",TNK1,potent
same,inhibition of AURKA,AURKA,weakly inhibited
same,interaction with GAK,GAK,potent interactions
CN(C)C(=O)c1cc2cnc(Nc3ccc(N4CCN(CCCN)CC4)cn3)nc2n1C1CCCC1 [c-ribociclib],CDK4 activity of coupleable analogues,CDK4/cyclin D1,conservation of their CDK4 activity
CC[C@H](Nc1ncnc2[nH]cnc12)c1nc2cccc(F)c2c(=O)n1-c1ccccc1 [CAL-101],sensitivity regarding viability,[1],relative insensitivity
CC(=O)c1c(C)c2cnc(Nc3ccc(N4CCNCC4)cn3)nc2n(C2CCCC2)c1=O [palbociclib],IC50,PIK3C3,14.8 µM
same,inhibition of Rb phosphorylation at S780,H157 cells,effectively inhibited
same,inhibition of phosphorylation of AKT S473 and its downstream target GSK3β,H157 and H520 cells [2],dose-dependently inhibits
same,lipidation of LC3 (LC3-II),H157 and H520 cells [3],increased
same,number of autophagic vesicles,autophagic vesicles,increased
same,"validation as target, CDK9",CDK9,new palbociclib targets
same,"validation as target, PIK3CD",PIK3CD,relatively weak; also recorded: new palbociclib targets
same,"validation as target, CSNK2α2",CSNK2α2,new palbociclib targets
same,cellular activity compared with ribociclib,"[1]; LUSQ cell lines, 72 hours",somewhat more active
same,interaction with PIK3R4,PIK3R4,potent interactions
"CCN1CCN(Cc2ccc(Nc3ncc(F)c(-c4cc(F)c5nc(C)n(C(C)C)c5c4)n3)nc2)CC1 [Abemaciclib, abemaciclib]",effects on viability compared with palbociclib and ribociclib,"[1]; LUSQ cell lines, Fig. S1",stronger effects
same,fold more potent for CDK4 than palbociclib and ribociclib,CDK4,about 5 fold
